Test results taken from ChEMBL document CHEMBL1151453, “Subinhibitory concentrations of azithromycin decrease nontypeable Haemophilus influenzae biofilm formation and Diminish established biofilms” (2008).
Active and inactive are the calls of the source.

Key:
Haemophilus influenzae [1] = experiment: Antimicrobial activity against nontypeable Haemophilus influenzae isolate 2019 expressing GFP isolated from patient with COPD assessed as decrease in biomass of 2 days established biofilm measured on day 4 using flow cell culture; format: functional, organism-based
Procedure, shortened: (§1)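 Flow cell: GFPmut3-expressing strain 2019 (kanamycin selection before inoculation) grown under a glass coverslip at 37°C. Medium was 1% BHI with NAD and hemin (1% final) in 150 mM NaCl, flowing at 0.08 ml/min, with or without antibiotic. Established-biofilm arm: no drug days 0–2, then drug days 2–4. Confocal imaging; biomass and maximal thickness by COMSTAT; n = 3.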

Haemophilus influenzae [2] = experiment: Antimicrobial activity against nontypeable Haemophilus influenzae isolate 2019 expressing GFP isolated from patient with COPD assessed as decrease in biomass of biofilm at 0.25 ug/mL after 4 days; format: functional, organism-based; procedure, shortened: as §1
Haemophilus influenzae [3] = experiment: Antimicrobial activity against nontypeable Haemophilus influenzae isolate 2019 expressing GFP isolated from patient with COPD assessed as decrease in maximal thickness of biofilm at 16 ug/mL after 2 days; format: functional, organism-based; procedure, shortened: as §1
Haemophilus influenzae [4] = experiment: Antimicrobial activity against nontypeable Haemophilus influenzae isolate 2019 expressing GFP isolated from patient with COPD assessed as maximal doubling time at 0.25 ug/mL using flow cell culture after 24 hrs; format: functional, organism-based
Haemophilus influenzae [5] = experiment: Antimicrobial activity against nontypeable Haemophilus influenzae isolate 2019 expressing GFP isolated from patient with COPD by […] assay; format: functional, organism-based
Procedure, shortened: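 MIC for strain 2019 carrying pRSM2211 determined by CLSI broth microdilution and Etest, performed by a hospital clinical microbiology laboratory.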

Haemophilus influenzae [6] = experiment: Antimicrobial activity against nontypeable Haemophilus influenzae isolate 2019 expressing GFP isolated from patient with COPD assessed as decrease in biomass of biofilm at 0.25 ug/mL after 2 days; format: functional, organism-based; procedure, shortened: as §1
Haemophilus influenzae [7] = experiment: Antimicrobial activity against nontypeable Haemophilus influenzae isolate 2019 expressing GFP isolated from patient with COPD assessed as growth inhibition at 0.25 ug/mL using static culture after 24 hrs; format: functional, organism-based
Haemophilus influenzae [8] = experiment: Antimicrobial activity against nontypeable Haemophilus influenzae isolate 2019 expressing GFP isolated from patient with COPD assessed as decrease in biomass of biofilm at 16 ug/mL after 2 days; format: functional, organism-based; procedure, shortened: as §1
Haemophilus influenzae [9] = experiment: Antimicrobial activity against nontypeable Haemophilus influenzae isolate 2019 expressing GFP isolated from patient with COPD assessed as decrease in biofilm formation at 8 ug/mL after 2 days; format: functional, organism-based; procedure, shortened: as §1
Haemophilus influenzae [10] = experiment: Antimicrobial activity against nontypeable Haemophilus influenzae isolate 2019 expressing GFP isolated from patient with COPD assessed as decrease in maximal thickness of biofilm at 0.25 ug/mL after 2 days; format: functional, organism-based; procedure, shortened: as §1
Haemophilus influenzae [11] = experiment: Antimicrobial activity against nontypeable Haemophilus influenzae isolate 2019 expressing GFP isolated from patient with COPD assessed as inhibition biofilm formation at 0.25 ug/mL after 2 days; format: functional, organism-based; procedure, shortened: as §1
Haemophilus influenzae [12] = experiment: Antimicrobial activity against nontypeable Haemophilus influenzae isolate 2019 expressing GFP isolated from patient with COPD assessed as decrease in maximal thickness of biofilm at 0.25 ug/mL after 4 days; format: functional, organism-based; procedure, shortened: as §1
Haemophilus influenzae [13] = experiment: Antimicrobial activity against nontypeable Haemophilus influenzae isolate 2019 expressing GFP isolated from patient with COPD assessed as decrease biomass of biofilm at 0.125 ug/mL after 2 days using flow cell culture relative to control; format: functional, organism-based
Procedure, shortened: (§2)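 Flow cell: GFPmut3-expressing strain 2019 (pRSM2211, kanamycin selection before inoculation) attached under a glass coverslip. Medium: 1% BHI with NAD and hemin ([…]) in 150 mM NaCl, 0.08 ml/min flow, 37°C. Antibiotic at 0.125 μg/ml, either from inoculation or added after 2 days. Confocal imaging; biomass and maximal thickness by COMSTAT (n = 3).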

Haemophilus influenzae [14] = experiment: Antimicrobial activity against nontypeable Haemophilus influenzae isolate 2019 expressing GFP isolated from patient with COPD assessed as decrease in biomass of biofilm in 2 days established biofilm at 0.125 ug/mL after 4 days using flow cell culture; format: functional, organism-based; procedure, shortened: as §2
Haemophilus influenzae [15] = experiment: Antimicrobial activity against nontypeable Haemophilus influenzae isolate 2019 expressing GFP isolated from patient with COPD assessed as viability at 0.125 ug/mL after 2 days using flow cell culture; format: functional, organism-based
Procedure, shortened: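 Flow-cell biofilms of GFP-expressing strain 2019 grown 2 days with or without 0.125 μg/ml antibiotic, then stained with propidium iodide for 15 min.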

Haemophilus influenzae [16] = experiment: Antimicrobial activity against nontypeable Haemophilus influenzae isolate 2019 expressing GFP isolated from patient with COPD assessed as decrease maximal thickness of biofilm at 0.125 ug/mL after 2 days using flow cell culture relative to control; format: functional, organism-based; procedure, shortened: as §2
Haemophilus influenzae [17] = experiment: Antimicrobial activity against azithromycin-resistant nontypeable Haemophilus influenzae isolate S61 assessed as inhibition of biofilm formation at >64 ug/mL; format: functional, organism-based
Procedure, shortened: (§3)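 Static-culture biofilm: mid-log-phase bacteria in BHI broth with 10 μg/ml hemin and 10 μg/ml NAD, azithromycin 0.06 to 64 μg/ml, flat-bottom polystyrene 96-well plates, 37°C. Planktonic growth read hourly as A490 over the first 7 h. Biomass at the air-liquid interface stained with crystal violet at 24 h, same wells. Representative data, n = 3.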

Haemophilus influenzae [18] = experiment: Antimicrobial activity against nontypeable Haemophilus influenzae isolate 2019 expressing GFP isolated from patient with COPD by broth microdilution method; format: functional
Procedure, shortened: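 MIC for strain 2019 carrying pRSM2211, by CLSI broth microdilution, done in a clinical microbiology laboratory.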

Haemophilus influenzae [19] = experiment: Antimicrobial activity against azithromycin-resistant nontypeable Haemophilus influenzae isolate S52 assessed as inhibition of biofilm formation at 8 ug/mL after 7 hrs using crystal violet; format: functional, organism-based
Haemophilus influenzae [20] = experiment: Antimicrobial activity against nontypeable Haemophilus influenzae isolate 2019 expressing GFP isolated from patient with COPD assessed as decrease in established biofilm formation at 0.125 ug/mL treated for 4 days measured on day 2 to 4 using flow cell culture; format: functional, organism-based; procedure, shortened: as §2
Haemophilus influenzae [21] = experiment: Antimicrobial activity against nontypeable Haemophilus influenzae isolate 2019 expressing GFP isolated from patient with COPD assessed as decrease in maximal thickness of biofilm at 0.125 ug/mL incubated for 2 days measured after days 4 using flow cell culture; format: functional, organism-based; procedure, shortened: as §2
Haemophilus influenzae [22] = experiment: Antimicrobial activity against azithromycin-resistant nontypeable Haemophilus influenzae isolate S34 assessed as inhibition of biofilm formation at >64 ug/mL; format: functional, organism-based; procedure, shortened: as §3
Haemophilus influenzae [23] = experiment: Antimicrobial activity against nontypeable Haemophilus influenzae isolate 2019 expressing GFP isolated from patient with COPD assessed as decrease biofilm formation at 0.125 ug/mL after 2 days using flow cell culture relative to control; format: functional, organism-based; procedure, shortened: as §2
Haemophilus influenzae [24] = experiment: Antimicrobial activity against nontypeable Haemophilus influenzae isolate 2019 expressing GFP isolated from patient with COPD assessed as decrease in biomass of biofilm at 0.125 ug/mL incubated for 2 days measured after day 4 using flow cell culture; format: functional, organism-based; procedure, shortened: as §2
Haemophilus influenzae [25] = experiment: Antimicrobial activity against azithromycin-resistant nontypeable Haemophilus influenzae isolate S43 assessed as inhibition of biofilm formation at >64 ug/mL; format: functional, organism-based; procedure, shortened: as §3
Haemophilus influenzae [26] = experiment: Antimicrobial activity against nontypeable Haemophilus influenzae isolate 2019 expressing GFP isolated from patient with COPD assessed as inhibition of biofilm formation at 0.25 ug/ml after 7 hrs using crystal violet; format: functional, organism-based
Haemophilus influenzae [27] = experiment: Antimicrobial activity against azithromycin-resistant nontypeable Haemophilus influenzae isolate S57 assessed as inhibition of biofilm formation at 64 ug/mL after 7 hrs using crystal violet; format: functional, organism-based
Haemophilus influenzae [28] = experiment: Antimicrobial activity against nontypeable Haemophilus influenzae isolate 2019 expressing GFP isolated from patient with COPD assessed as decrease in biofilm formation at 0.125 ug/mL treated for 4 days measured on day 2 to 4 using flow cell culture; format: functional, organism-based; procedure, shortened: as §2
Haemophilus influenzae [29] = experiment: Antimicrobial activity against azithromycin-resistant nontypeable Haemophilus influenzae isolate S44 assessed as inhibition of biofilm formation at >64 ug/mL; format: functional, organism-based; procedure, shortened: as §3
Haemophilus influenzae [30] = experiment: Antimicrobial activity against nontypeable Haemophilus influenzae isolate 2019 expressing GFP isolated from patient with COPD assessed as growth inhibition at 0.125 ug/mL […]; format: functional, organism-based
Haemophilus influenzae [31] = experiment: Antimicrobial activity against nontypeable Haemophilus influenzae isolate 2019 expressing GFP isolated from patient with COPD assessed as decrease in maximum thickness of biofilm in 2 days established biofilm at 0.125 ug/mL after 4 days using flow cell culture; format: functional, organism-based; procedure, shortened: as §2
Haemophilus influenzae [32] = experiment: Antimicrobial activity against nontypeable Haemophilus influenzae isolate 2019 expressing GFP isolated from patient with COPD assessed as maximal doubling time at 0.125 ug/mL using flow cell culture after 24 hrs; format: functional
Procedure, shortened: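 Growth curves: overnight strain 2019 culture, 1 ml diluted into 24 ml supplemented BHI (starting OD600 <0.050), antibiotic 0.03–2 μg/ml. Shaken at 37°C, OD600 read hourly. Maximal doubling time taken from the curves. Also repeated in flow-cell medium (1% supplemented BHI in 150 mM NaCl).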

Haemophilus influenzae [33] = experiment: Antimicrobial activity against azithromycin-resistant nontypeable Haemophilus influenzae isolate S53 assessed as inhibition of biofilm formation at 16 ug/mL after 7 hrs using crystal violet; format: functional, organism-based
Haemophilus influenzae [34] = experiment: Antimicrobial activity against nontypeable Haemophilus influenzae isolate 2019 expressing GFP isolated from patient with COPD assessed as viability at 0.125 ug/mL incubated for 2 days measured on day 4 using flow cell culture; format: functional, organism-based

GENTAMICIN
active: Activity (Haemophilus influenzae [1]) Dose-dependent effect | Activity (Haemophilus influenzae [3]) | Activity (Haemophilus influenzae [7]) | Activity (Haemophilus influenzae [8]) | Activity (Haemophilus influenzae [9]) | Activity (Haemophilus influenzae [11])
51 min: Activity (Haemophilus influenzae [4])
2 µg/mL: MIC (Haemophilus influenzae [5])
inactive: Activity (Haemophilus influenzae [2]) | Activity (Haemophilus influenzae [6]) | Activity (Haemophilus influenzae [10]) | Activity (Haemophilus influenzae [12])

CC[C@H]1OC(=O)[C@H](C)[C@@H](O[C@H]2C[C@@](C)(OC)[C@@H](O)[C@H](C)O2)[C@H](C)[C@@H](O[C@@H]2O[C@H](C)C[C@H](N(C)C)[C@H]2O)[C@](C)(O)C[C@@H](C)CN(C)[C@H](C)[C@@H](O)[C@]1(C)O [AZITHROMYCIN]
44 min: Activity (Haemophilus influenzae [32])
inactive: Activity (Haemophilus influenzae [15]) | Activity (Haemophilus influenzae [21]) | Activity (Haemophilus influenzae [24]) | Activity (Haemophilus influenzae [30]) | Activity (Haemophilus influenzae [34])
active: Activity (Haemophilus influenzae [13]) | Activity (Haemophilus influenzae [14]) | Activity (Haemophilus influenzae [16]) | Activity (Haemophilus influenzae [17]) | Activity (Haemophilus influenzae [19]) | Activity (Haemophilus influenzae [20]) | Activity (Haemophilus influenzae [22]) | Activity (Haemophilus influenzae [23]) | Activity (Haemophilus influenzae [25]) | Activity (Haemophilus influenzae [26]) | Activity (Haemophilus influenzae [27]) | Activity (Haemophilus influenzae [28]) | Activity (Haemophilus influenzae [29]) | Activity (Haemophilus influenzae [31]) | Activity (Haemophilus influenzae [33])
0.5 µg/mL: MIC (Haemophilus influenzae [18])

CC[C@H]1OC(=O)[C@H](C)[C@@H](O[C@H]2C[C@@](C)(OC)[C@@H](O)[C@H](C)O2)[C@H](C)[C@@H](O[C@@H]2O[C@H](C)C[C@H](N(C)C)[C@H]2O)[C@](C)(O)C[C@@H](C)C(=O)[C@H](C)[C@@H](O)[C@]1(C)O
inactive: Activity (Haemophilus influenzae [11])
